Columns and labels:
[1] = substrate: CC1=CC(=O)c2c(O)cccc2C1=O; assay: (§1) The Michaelis-Menten constant for […] by pig heart LipDH (lipoamide dehydrogenase)
Procedure, shortened: (§2)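 Recombinant T. cruzi LipDH (E. coli, purified) or pig heart LipDH, 0.1–2.5 µg/mL. Buffer was 50 mM potassium phosphate, 1 mM EDTA, pH 7.0, with 100 µM NADH and naphthoquinone at 10 µM–1.2 mM; all assays carried equal DMSO. Run at 31 °C, started with enzyme, NADH decrease followed at 340 nm. Km and Vmax from Lineweaver–Burk plots. At least duplicate.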

[2] = substrate: CC1=CC(=O)c2ccccc2C1=O; assay: as §1; procedure, shortened: as §2
[3] = substrate: CC1=C(CCC(=O)NCCCN2CCN(C)CC2)C(=O)c2ccccc2C1=O; assay: as §1; procedure, shortened: as §2
[4] = substrate: CC1=C(CCCNC(=O)OC(C)(C)C)C(=O)c2c(O)cccc2C1=O; assay: The Michaelis-Menten constant for NADH oxidation by pig heart LipDH (lipoamide dehydrogenase)
[5] = substrate: CC1=C(CCC(=O)O)C(=O)c2c(O)cccc2C1=O; assay: as above
[6] = substrate: CC1=C(CCC(=O)NCCCN2CCN(C)CC2)C(=O)c2c(O)cccc2C1=O; assay: as above
[7] = substrate: CC1=C(CCCNC(=O)OC(C)(C)C)C(=O)c2ccccc2C1=O; assay: as above
[8] = substrate: CC1=C(CCC(=O)O)C(=O)c2ccccc2C1=O; assay: as above
[9] = substrate: CC1=C(CCCNC(=O)OC(C)(C)C)C(=O)c2c(O)cccc2C1=O; assay: (§3) Vmax is the maximum velocity of the pig heart LipDH (lipoamide dehydrogenase) catalyzed NADH oxidation; procedure, shortened: as §2
[10] = substrate: CC1=C(CCC(=O)O)C(=O)c2c(O)cccc2C1=O; assay: as §3; procedure, shortened: as §2
[11] = substrate: CC1=CC(=O)c2c(O)cccc2C1=O; assay: as §3; procedure, shortened: as §2
[12] = substrate: CC1=C(CCC(=O)NCCCN2CCN(C)CC2)C(=O)c2c(O)cccc2C1=O; assay: as §3; procedure, shortened: as §2
[13] = substrate: CC1=C(CCCNC(=O)OC(C)(C)C)C(=O)c2ccccc2C1=O; assay: as §3; procedure, shortened: as §2
[14] = substrate: CC1=CC(=O)c2ccccc2C1=O; assay: as §3; procedure, shortened: as §2
[15] = substrate: CC1=C(CCC(=O)O)C(=O)c2ccccc2C1=O; assay: as §3; procedure, shortened: as §2
[16] = substrate: CC1=C(CCC(=O)NCCCN2CCN(C)CC2)C(=O)c2ccccc2C1=O; assay: as §3; procedure, shortened: as §2

B1: Dihydrolipoyl dehydrogenase, mitochondrial (Sus scrofa), P09623 (protein)
chain: MQSWSRVYCTLAKRGHFNRIAHGLQGVSAVPLRTYADQPIDADVTVIGSGPGGYVAAIKAAQLGFKTVCIEKNETLGGTCLNVGCIPSKALLNNSHYYHMAHGKDFASRGIEMSEVRLNLEKMMEQKSNAVKALTGGIAHLFKQNKVVRVNGYGKITGKNQVTATKADGSTEVINTKNILIATGSEVTPFPGITIDEDTVVSSTGALSLKKVPEKMVVIGAGVIGVELGSVWQRLGADVTAVELLGHVGGIGIDMEVSKNFQRILQKQGFKFKLNTKVIGATKKSDGNIDVSIEAASGGKAEVITCDVLLVCIGRRPFTQNLGLEELGIELDPRGRIPVNTRFQTKIPNIYAIGDVVAGPMLAHKAEDEGIICVEGMAGGAVHIDYNCVPSVIYTHPEVAWVGKSEEQLKEEGIEYKVGKFPFAANSRAKTNADTDGMVKILGQKSTDRVLGAHIIGPGAGEMINEAALALEYGASCEDIARVCHAHPTLSEAFREANLAASFGKAINF
Km [1]: 74 µM | Km [2]: 72 µM | Km [3]: 110 µM | Km [4]: 40 µM | Km [5]: 75 µM | Km [6]: 15 µM | Km [7]: 25 µM | Km [8]: 40 µM | Vmax [9]: 1.66 µM/min/mg | Vmax [10]: 2.2 µM/min/mg | Vmax [11]: 25.3 µM/min/mg | Vmax [12]: 1.09 µM/min/mg | Vmax [13]: 1.03 µM/min/mg | Vmax [14]: 11.5 µM/min/mg | Vmax [15]: 1.52 µM/min/mg | Vmax [16]: 3.46 µM/min/mg

From ChEMBL document CHEMBL1134791, “2- and 3-substituted 1,4-naphthoquinone derivatives as subversive substrates of trypanothione reductase and lipoamide dehydrogenase from Trypanosoma cruzi: synthesis and correlation between redox cycling activities and in vitro cytotoxicity” (J Med Chem, 2001)
